The source of these data is ChEMBL document CHEMBL1138485, “Discovery of inducible nitric oxide synthase (iNOS) inhibitor development candidate KD7332, part 1: Identification of a novel, potent, and selective series of quinolinone iNOS dimerization inhibitors that are orally active in rodent pain models” (J Med Chem, 2009).

T1 sequence (P35228 whole entry): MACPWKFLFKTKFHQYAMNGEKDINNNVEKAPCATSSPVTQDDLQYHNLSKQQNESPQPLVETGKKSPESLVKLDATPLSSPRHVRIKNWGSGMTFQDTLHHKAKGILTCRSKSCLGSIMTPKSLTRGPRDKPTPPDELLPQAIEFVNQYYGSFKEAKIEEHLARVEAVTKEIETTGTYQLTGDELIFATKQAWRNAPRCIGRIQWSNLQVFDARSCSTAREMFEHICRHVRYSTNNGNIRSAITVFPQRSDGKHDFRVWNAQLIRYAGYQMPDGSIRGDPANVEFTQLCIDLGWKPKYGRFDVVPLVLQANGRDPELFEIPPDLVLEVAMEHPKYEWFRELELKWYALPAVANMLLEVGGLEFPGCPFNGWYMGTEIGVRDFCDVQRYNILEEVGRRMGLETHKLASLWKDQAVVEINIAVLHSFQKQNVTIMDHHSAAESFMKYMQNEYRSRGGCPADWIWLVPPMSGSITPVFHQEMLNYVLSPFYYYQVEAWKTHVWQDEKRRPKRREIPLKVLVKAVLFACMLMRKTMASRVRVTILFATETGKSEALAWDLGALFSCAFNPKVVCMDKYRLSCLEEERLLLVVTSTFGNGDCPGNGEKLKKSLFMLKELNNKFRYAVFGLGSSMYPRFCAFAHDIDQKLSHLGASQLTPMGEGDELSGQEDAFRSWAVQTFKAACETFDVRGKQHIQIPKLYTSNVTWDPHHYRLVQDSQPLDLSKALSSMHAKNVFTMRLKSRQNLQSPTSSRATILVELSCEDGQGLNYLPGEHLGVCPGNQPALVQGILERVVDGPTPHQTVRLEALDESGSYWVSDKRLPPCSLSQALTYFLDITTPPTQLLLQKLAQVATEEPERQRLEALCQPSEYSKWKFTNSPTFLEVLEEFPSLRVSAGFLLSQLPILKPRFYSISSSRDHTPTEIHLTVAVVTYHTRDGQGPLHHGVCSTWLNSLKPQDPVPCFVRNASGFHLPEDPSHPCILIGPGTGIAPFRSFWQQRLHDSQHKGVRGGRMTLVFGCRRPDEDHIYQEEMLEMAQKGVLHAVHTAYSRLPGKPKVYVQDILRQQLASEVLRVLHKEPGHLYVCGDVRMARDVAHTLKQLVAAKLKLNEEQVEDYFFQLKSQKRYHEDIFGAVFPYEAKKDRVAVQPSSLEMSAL

In the first series the target is T1, Nitric oxide synthase, inducible (Homo sapiens, UniProt P35228). The series is described as follows: Inhibition of human iNOS expressed in HEK293 cells assessed as NO production by transient transfection assay. The series is classed as cell-based. In short, it runs like this:
(§1)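 HEK293 cells grown to ~70% confluence in DMEM/10% FBS with pen/strep. Cells transiently transfected with 10 µg human or murine iNOS plasmid (Fugene 6), 4 h at 37 °C, 10% CO2. Trypsinized, plated at 5 × 10⁵ cells/mL and dosed at once; 1400W 100 µM final as positive control. After 18 h, NO read as DAN fluorescence (10 µg/mL, 20 min RT, then NaOH). EC50 from 3 runs, 10-point curves, n = 8/point.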
Usually EC50 stands for the midpoint of the concentration-response curve. For `Cc1ncsc1C(=O)N(Cc1cc(=O)n(C)c2c(F)cccc12)c1cccc(Cl)c1`, the EC50 is more than 100000 nM.
Same read-out and setting: then `Cc1ncsc1C(=O)N(Cc1cc[nH]c(=O)c1)c1cccc(Cl)c1`, with more than 100000 nM; and `Cc1noc(C)c1C(=O)N(Cc1cc(=O)[nH]c2c(F)c(F)ccc12)c1cccc(Cl)c1`, with 3 nM; and `Cc1ncsc1C(=O)N(Cc1c[n+]([O-])cc2c(F)cccc12)c1cccc(Cl)c1`, with 87 nM.
Turning to `Cc1ncsc1C(=O)N(Cc1ccnc2c(F)cccc12)c1cccc(Cl)c1`, the EC50 was more than 100000 nM.
For the compound `COc1cc(CN(C(=O)c2scnc2C)c2cccc(Cl)c2)c2cccc(F)c2n1`, the EC50 is more than 100000 nM.
Still for that read-out and setting: then `Cc1ncsc1C(=O)N(Cc1c(F)c(=O)[nH]c2c(F)cccc12)c1cccc(Cl)c1`, with 26 nM.

System in a further series: not listed separately
The series can be described thus: Drug level in LPS-challenged BALB/c mouse plasma at 30 mg/kg, po after 6 hrs. The series is classed as ADME, organism-based. On the set-up: dose 30 mg/kg, route oral. The essentials:
(§2)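 Male Balb/c mice were dosed by oral gavage (90% PEG/5% Tween 80/5% PVP + 90% CMC (0.5% w/v)) at t = 0 h, 30 mg/kg for single-dose lines. LPS 10 mg/kg ip in 0.9% NaCl followed immediately. At 6 h, EDTA plasma was taken for nitrate and drug levels. Nitrate reduction is relative to vehicle; ED50 came from full oral dose-response.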
Regarding `Cc1ncsc1C(=O)N(Cc1c[n+]([O-])cc2c(F)cccc12)c1cccc(Cl)c1`, the concentration at 6 h worked out at 39 ng/mL.

The test system of the next series is Mus musculus. The series can be described thus: Reduction of plasma nitrate level in LPS-challenged BALB/c mouse at 30 mg/kg, po. It counts as functional. Also on record: scale not given: the % may be the effect or the level left. The essentials: as §2
With `Cc1noc(C)c1C(=O)N(Cc1cc(=O)[nH]c2c(F)c(F)ccc12)c1cccc(Cl)c1`, the Activity worked out at 67%.
Consider `Cc1ncsc1C(=O)N(Cc1c[n+]([O-])cc2c(F)cccc12)c1cccc(Cl)c1`, for which the Activity is on record as 20%.
Same read-out and setting: the result for `Cc1ncsc1C(=O)N(Cc1c(F)c(=O)[nH]c2c(F)cccc12)c1cccc(Cl)c1` reads 29%.

A further series deals with Nitric oxide synthase 1 (Homo sapiens, UniProt P29475). The series is described as follows: Inhibition of human nNOS expressed in HEK293 cells assessed as NO production by transient transfection assay. It counts as cell-based.
Sequence of Nitric oxide synthase 1 (P29475 whole entry): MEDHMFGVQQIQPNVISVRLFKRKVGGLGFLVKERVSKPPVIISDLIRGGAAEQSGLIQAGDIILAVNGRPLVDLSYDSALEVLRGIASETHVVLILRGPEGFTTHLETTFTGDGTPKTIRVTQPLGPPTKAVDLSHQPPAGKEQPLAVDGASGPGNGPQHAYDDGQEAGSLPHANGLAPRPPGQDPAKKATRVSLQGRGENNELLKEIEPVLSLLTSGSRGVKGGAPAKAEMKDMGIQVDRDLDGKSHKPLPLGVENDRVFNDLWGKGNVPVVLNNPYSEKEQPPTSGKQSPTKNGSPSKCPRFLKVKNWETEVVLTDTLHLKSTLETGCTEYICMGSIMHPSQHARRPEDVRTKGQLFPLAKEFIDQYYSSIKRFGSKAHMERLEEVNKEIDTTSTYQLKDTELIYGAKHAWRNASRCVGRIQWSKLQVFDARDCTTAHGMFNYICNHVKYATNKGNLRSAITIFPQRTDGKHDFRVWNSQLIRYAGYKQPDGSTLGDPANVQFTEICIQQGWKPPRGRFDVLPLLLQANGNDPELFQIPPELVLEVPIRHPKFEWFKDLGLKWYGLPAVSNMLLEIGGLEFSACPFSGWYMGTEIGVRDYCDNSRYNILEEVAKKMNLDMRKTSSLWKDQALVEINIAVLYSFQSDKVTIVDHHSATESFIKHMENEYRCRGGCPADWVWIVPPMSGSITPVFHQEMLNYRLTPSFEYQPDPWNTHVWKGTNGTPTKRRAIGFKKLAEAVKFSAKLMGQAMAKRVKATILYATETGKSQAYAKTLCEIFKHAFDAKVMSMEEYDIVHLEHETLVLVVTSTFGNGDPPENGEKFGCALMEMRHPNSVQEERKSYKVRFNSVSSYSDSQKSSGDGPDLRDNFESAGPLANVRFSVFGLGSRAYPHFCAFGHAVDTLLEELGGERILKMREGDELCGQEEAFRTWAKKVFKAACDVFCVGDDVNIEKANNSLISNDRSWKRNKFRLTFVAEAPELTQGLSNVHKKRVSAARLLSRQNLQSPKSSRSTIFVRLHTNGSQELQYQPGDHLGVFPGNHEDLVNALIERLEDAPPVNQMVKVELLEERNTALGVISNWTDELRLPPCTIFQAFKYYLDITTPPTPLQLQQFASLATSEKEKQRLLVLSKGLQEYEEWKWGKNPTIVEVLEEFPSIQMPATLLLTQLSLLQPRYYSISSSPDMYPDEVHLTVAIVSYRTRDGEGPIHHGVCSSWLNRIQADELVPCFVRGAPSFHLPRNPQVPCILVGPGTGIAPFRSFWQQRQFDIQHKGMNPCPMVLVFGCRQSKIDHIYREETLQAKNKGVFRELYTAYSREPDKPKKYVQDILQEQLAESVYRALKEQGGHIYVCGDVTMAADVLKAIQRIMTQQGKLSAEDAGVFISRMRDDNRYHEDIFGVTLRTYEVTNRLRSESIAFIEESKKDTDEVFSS
Regarding `Cc1noc(C)c1C(=O)N(Cc1cc(=O)[nH]c2c(F)c(F)ccc12)c1cccc(Cl)c1`, the concentration for a half-maximal effect (EC50) was 97 nM.
For the compound `Cc1ncsc1C(=O)N(Cc1c(F)c(=O)[nH]c2c(F)cccc12)c1cccc(Cl)c1`, the concentration giving a half-maximal response (EC50) is more than 10000 nM.

The target in a further series is T2, Nitric oxide synthase, inducible (Mus musculus, UniProt P29477).
T2 sequence (P29477 whole entry): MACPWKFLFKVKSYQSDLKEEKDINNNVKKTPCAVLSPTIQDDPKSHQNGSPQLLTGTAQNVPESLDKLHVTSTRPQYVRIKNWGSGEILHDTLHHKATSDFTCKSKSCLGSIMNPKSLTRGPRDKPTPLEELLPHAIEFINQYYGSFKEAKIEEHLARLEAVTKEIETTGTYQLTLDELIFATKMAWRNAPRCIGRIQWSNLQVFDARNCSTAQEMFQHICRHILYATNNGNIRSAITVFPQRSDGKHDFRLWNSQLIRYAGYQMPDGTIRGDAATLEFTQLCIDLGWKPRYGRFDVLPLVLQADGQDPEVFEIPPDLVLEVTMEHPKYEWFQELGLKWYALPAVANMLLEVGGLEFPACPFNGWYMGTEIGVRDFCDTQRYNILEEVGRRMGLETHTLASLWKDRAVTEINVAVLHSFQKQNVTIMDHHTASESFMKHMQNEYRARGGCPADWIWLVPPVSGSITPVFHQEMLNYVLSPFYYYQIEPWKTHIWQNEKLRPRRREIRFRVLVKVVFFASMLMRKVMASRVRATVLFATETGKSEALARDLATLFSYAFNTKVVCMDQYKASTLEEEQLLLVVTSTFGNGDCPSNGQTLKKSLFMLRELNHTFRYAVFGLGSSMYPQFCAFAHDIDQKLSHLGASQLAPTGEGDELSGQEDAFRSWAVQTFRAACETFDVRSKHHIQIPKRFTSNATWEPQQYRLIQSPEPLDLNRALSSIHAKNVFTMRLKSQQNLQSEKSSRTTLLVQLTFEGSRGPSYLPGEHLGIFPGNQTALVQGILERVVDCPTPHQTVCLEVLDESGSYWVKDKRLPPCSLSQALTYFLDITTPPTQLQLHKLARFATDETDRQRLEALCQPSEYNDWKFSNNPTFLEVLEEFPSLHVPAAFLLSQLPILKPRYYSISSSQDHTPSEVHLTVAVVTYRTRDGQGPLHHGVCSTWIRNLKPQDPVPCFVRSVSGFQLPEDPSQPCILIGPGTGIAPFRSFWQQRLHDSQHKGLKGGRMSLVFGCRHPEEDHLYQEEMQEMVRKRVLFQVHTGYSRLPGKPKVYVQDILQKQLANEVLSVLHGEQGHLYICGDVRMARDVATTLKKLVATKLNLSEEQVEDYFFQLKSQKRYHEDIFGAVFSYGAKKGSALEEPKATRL
The series can be described thus: Inhibition of mouse iNOS expressed in HEK293 cells assessed as NO production in by transient transfection assay. The series is classed as cell-based. In short, it runs like this:
as §1
Take `Cc1noc(C)c1C(=O)N(Cc1cc(=O)[nH]c2c(F)c(F)ccc12)c1cccc(Cl)c1`: the EC50 came out at 22 nM.
On the same count and under the same terms, the result for `Cc1ncsc1C(=O)N(Cc1c[n+]([O-])cc2c(F)cccc12)c1cccc(Cl)c1` reads 660 nM; that for `Cc1ncsc1C(=O)N(Cc1c(F)c(=O)[nH]c2c(F)cccc12)c1cccc(Cl)c1`, 130 nM.

The next series addresses T1, Nitric oxide synthase, inducible. The series is described as follows: Inhibition of human iNOS expressed in HEK293 cells assessed as NO production at 100 uM by transient transfection assay. The series is classed as cell-based.
By inhibition is commonly meant the relative decrease from the control value, in per cent. As to `Cc1ncsc1C(=O)N(Cc1cc(=O)n(C)c2c(F)cccc12)c1cccc(Cl)c1`, the inhibition is less than 50%.
For the compound `Cc1ncsc1C(=O)N(Cc1cc[nH]c(=O)c1)c1cccc(Cl)c1`, the inhibition was less than 50%.
`Cc1ncsc1C(=O)N(Cc1ccnc2c(F)cccc12)c1cccc(Cl)c1`: the inhibition was less than 50%.
Regarding `COc1cc(CN(C(=O)c2scnc2C)c2cccc(Cl)c2)c2cccc(F)c2n1`, the inhibition is less than 50%.

The target of a further series is T3, Nitric oxide synthase 3 (Homo sapiens, UniProt P29474).
T3 sequence (P29474 whole entry): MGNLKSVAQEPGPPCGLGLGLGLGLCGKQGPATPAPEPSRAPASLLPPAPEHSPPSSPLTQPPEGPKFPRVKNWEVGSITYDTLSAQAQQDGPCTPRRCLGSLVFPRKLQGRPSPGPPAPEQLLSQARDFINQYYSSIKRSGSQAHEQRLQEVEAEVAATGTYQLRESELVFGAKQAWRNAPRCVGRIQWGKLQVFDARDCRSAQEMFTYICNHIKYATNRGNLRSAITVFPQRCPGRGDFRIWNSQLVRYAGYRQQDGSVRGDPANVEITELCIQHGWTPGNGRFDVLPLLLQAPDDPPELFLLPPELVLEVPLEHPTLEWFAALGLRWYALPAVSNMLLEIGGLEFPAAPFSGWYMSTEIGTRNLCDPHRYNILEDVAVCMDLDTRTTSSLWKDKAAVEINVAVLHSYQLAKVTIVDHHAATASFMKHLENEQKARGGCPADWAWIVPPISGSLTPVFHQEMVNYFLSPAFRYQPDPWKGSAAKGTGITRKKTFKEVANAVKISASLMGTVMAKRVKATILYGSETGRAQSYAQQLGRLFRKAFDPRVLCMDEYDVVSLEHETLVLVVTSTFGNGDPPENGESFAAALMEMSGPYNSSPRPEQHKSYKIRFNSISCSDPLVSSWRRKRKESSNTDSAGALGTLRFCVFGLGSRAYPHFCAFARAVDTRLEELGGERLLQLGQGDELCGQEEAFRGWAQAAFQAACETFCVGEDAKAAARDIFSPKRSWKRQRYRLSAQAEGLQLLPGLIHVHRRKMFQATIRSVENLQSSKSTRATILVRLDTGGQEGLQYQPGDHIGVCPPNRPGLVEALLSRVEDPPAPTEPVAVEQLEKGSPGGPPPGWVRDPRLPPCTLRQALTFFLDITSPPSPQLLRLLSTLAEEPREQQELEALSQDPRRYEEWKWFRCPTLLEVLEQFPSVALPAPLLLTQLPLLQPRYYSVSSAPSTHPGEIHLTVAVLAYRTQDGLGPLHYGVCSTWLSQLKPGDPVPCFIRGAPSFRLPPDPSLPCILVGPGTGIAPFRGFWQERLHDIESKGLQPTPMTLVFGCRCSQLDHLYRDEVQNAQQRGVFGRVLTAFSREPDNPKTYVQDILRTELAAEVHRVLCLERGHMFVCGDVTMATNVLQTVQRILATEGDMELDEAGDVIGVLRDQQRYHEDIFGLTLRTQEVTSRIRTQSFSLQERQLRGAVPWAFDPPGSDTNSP
The series is described as follows: Inhibition of human eNOS expressed in HEK293 cells assessed as NO production by transient transfection assay. It counts as cell-based. The essentials: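 HEK293 cells grown to ~70% confluence in DMEM/10% FBS with pen/strep, transfected with 15 µg human eNOS plasmid plus Fugene 6 (3:1 µL:µg), 4 h at 37 °C, 10% CO2. Cells replated at 5 × 10⁵/mL, compound added at once, 24 h incubation, then A23187 (83 nM final). After 18 h, NO read by DAN fluorescence.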
For `Cc1noc(C)c1C(=O)N(Cc1cc(=O)[nH]c2c(F)c(F)ccc12)c1cccc(Cl)c1`, the EC50 is 1200 nM.
Consider `Cc1ncsc1C(=O)N(Cc1c(F)c(=O)[nH]c2c(F)cccc12)c1cccc(Cl)c1`, for which the EC50 was 35000 nM.
